Variants at the floor of the assay were thinned out.
B1: tRNA (parent)
chain: GUUCCGUUGGCGUAAUGGUAACGCGUCUCCCUCCUAAGGAGAAGACUGCGGGUUCGAGUCCCGUACGGAACG

Variants of: B1
Test: yeast fitness relative to wild type (ratio to wild type); higher = fitter; tRNA-Arg(CCU), competitive growth, 37 C, YPD
Procedure, shortened: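 Variants of the tRNA-Arg(CCU) gene, chemically synthesised with a 3% per-site mutation rate at 69 sites, were placed at the native genomic locus in Saccharomyces cerevisiae. The pooled strains were competed in YPD at 37°C for 24 hours in six parallel replicates. Gene amplicons from the start population and from each end population were read by 100-nucleotide paired-end sequencing. Darwinian fitness relative to wild type came from changes in genotype frequencies; genotypes needed ≥ 100 starting reads, and estimates < 0.5 were set to 0.5.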

First: GUUCCGUUGGCGUAAUGGUAACGCGUUUCCCUCCUAAGGCGAAGACUGCGGGUUCGAAUCCCGUACGGACCG [C27U A40C G58A A70C]
Second: GAUCCGUUGGCGUAAUGGUAACGAGUCUCUCUCCUAAGGAGAAGACUGCGGGUUCGAGUCCCGUACGGAACG [U2A C24A C30U]
The yeast fitness of the first is higher: 0.511 for the first, no more than 0.5 for the second.

Going from GUUCCGUUGACGUAAUGAUAACGCGUCUCCCUCCUAAGGAGAAGACUGCGGGUUCGAGUCCUGUACGGAACG [G10A G18A C62U] to GUUCCGUUGGCGUAAUGGUAACGCGUCUCCCUCCUAAGGAGAAGACUCAGGGAUCAACUCCCGUACGGAACG [G48C C49A U53A G56A G58C], the yeast fitness rises from no more than 0.5 to 0.611.

Going from GUUCCGUUGGCGUAAUGGUAACACGUCUCCCUCCUAAGGAGAUGACUGCGGGUUCGAGUCCCGUACGGAACG [G23A A43U] to GUUCCGUUCGCGUAAGGGUAACGCGUCUACCUCCUAAGGAGAAGACUGCGGGUUCGAGUCCCGUAUGGAACG [G9C U16G C29A C66U], the yeast fitness falls from 0.699 to no more than 0.5.

Compared with GUUCUGUUGGCGUAAUGGUAACGCGUCUCCCUCCUAAGGAGAAGACUGCGGGAUCGAGUCCCGUACGGAACG [C5U U53A], GUUCCGCUGGCGUAAUGGUAACGCGUCUCGCUCCUAAGAAUAAGACUGCGCAUUCGAGUCCCGUACGGAACG [U7C C30G G39A G41U G51C G52A] is lower in yeast fitness: 0.604 for the first, no more than 0.5 for the second.

Going from GUUCCGUUGGCGAAAUGGUAACGCGUCUCCGUCCUAAGGAGGAGACUGCGGGUUCGAGUCCCGUACGGAACG [U13A C31G A42G] to GUUCCGUUGGCGUAACGGUAACGCGUCUCCCUCCUAAGGAGAAGACUGCGGGUUCGGGUCCCGUACGGAACG [U16C A57G], the yeast fitness rises from 0.699 to 0.925.

GUUCCGUCGGCGUAAUGGUAACGCGUCUCCCUCCUACGGAGAAGACUGCGAGUUCGAGUCCCGUACGGAACG [U8C A37C G51A] and GUUCCGUUGGCGUAAUGGUAACGCGUCUCGCUCCUAAGGAGAAGACUGCGGGUUCGAGUCCCAUACGGAUCG [C30G G63A A70U] cannot be ordered by yeast fitness: no more than 0.5 for the first, no more than 0.5 for the second.

Compared with GUUCCGUUGGCGUAAUGGUAACGCGUCUCCCUCCUAAGCAGAUGACUGCGGGUUCGAGUCCCGUACGGAACG [G39C A43U], GUUCCGUCGGCGUAAUGGUAACGCGUCUCCCUCCUAAGGCGAAGACUGCGGGUUCGAGUCCCGUCCGCAACG [U8C A40C A65C G68C] is lower in yeast fitness: 0.934 for the first, no more than 0.5 for the second.

First: GUUCCGUUGGCGUAAUGGUAACGCGUAUCCCUCCUAAGGAGAAGACUGGGGGAUCGAGUCCAGUACGGAACG [C27A C49G U53A C62A]
Second: GUUCCAUUGGCGUAAUGGUAACGCGUGUCCCUCCUAAGGAGAAGACUGCGGGUUCGAGUCCCGUCCGGAACG [G6A C27G A65C]
The yeast fitness of the first is higher: 0.571 for the first, 0.562 for the second.

First: GUUCCGUCGCCGUAAUGGUAUCCCGUCUCCCUCCUAAGGAGAAGACUGCGGGUUCAAGUCACGUGCGGAACG [U8C G10C A21U G23C G56A C61A A65G]
Second: GAUCUGUUGGCGUAAUGGUAACACGUCUCCCUCCUAGGGAGAAGACUGCGGGUUCGAGUCCCGUACGGAACG [U2A C5U G23A A37G]
The yeast fitness of the first is lower: no more than 0.5 for the first, 0.689 for the second.

Going from GUUCCGUUGGCGUAAUGGUAACGCGUCUCCCUCCUAUGGAGAAGACUGCGAGUUCGAGUCCCGUAGGGAACG [A37U G51A C66G] to GUUCCGUUAGCGUAAUGGUAACGCGUCUCCCUUCUUAGGAGAAGACUGCGGGUUCGAGUCCCGUACGGAACG [G9A C33U A36U], the yeast fitness rises from no more than 0.5 to 0.536.

GUUCCGUUGGAGUAAUGGUAACGCGUCUCCCUCCUAUGGAGAAGACUACGGGUUCGAGUCCCGUACGGAACG [C11A A37U G48A] and GUUCUGUUGGCGUAAUGGUAACGCGUCUCCCUCCUAGGGAGAAGCCUGCGGGUUCGAGUCGCGUACGGAUCG [C5U A37G A45C C61G A70U] cannot be ordered by yeast fitness: no more than 0.5 for the first, no more than 0.5 for the second.

GUUCCGUUGGCGUAAUGGUAACGCGUCUCCCUCCUAAGGAGAAGACUGCGGGUUCAUGUCCCGUACGGAUCG [G56A A57U A70U] and GUUCCGUUGGCGUAAUGGUAGCGCGUCUCCCUCCUUAGGAGAAGACUGAGGGUUCGAGUCCCGUACGGAACG [A21G A36U C49A] cannot be ordered by yeast fitness: no more than 0.5 for the first, no more than 0.5 for the second.

Compared with GGUUCGUUGGCGUAAUGGUAACGCGUCUCCCUCCUAAGGAGGAGACUGCGGGUUCGAGUCCCGUACGGAACG [U2G C4U A42G], GUCCCGUUGGCGUAAUGGAAACGCGUCUCCCUCCUAAGGAGAAGACUGCCGGUUCGAGUCCGGUAUGGAACG [U3C U19A G50C C62G C66U] is lower in yeast fitness: 0.755 for the first, 0.575 for the second.

Going from GUUCCGUUGGCGUAAUGGUAACGCGUUUCUCUCCUAAGGAGAAGACUGCGGGUUCGAGUCCCGUACGGAACG [C27U C30U] to GUUCCGUAGGCGUAAUGGUCACGCGUCUCCCUCCAAACGAGAAGACUGCGGGUUCGAGUCCCGUACGGCACG [U8A A20C U35A G38C A69C], the yeast fitness falls from 0.825 to 0.535.

First: GUUCCGUUGGCGUAAUGGUAACGCGUCUGCCUCCUAAGGAGAAGACUGUGGGUUCGAGUCCCGUACGGAACG [C29G C49U]
Second: GUUCCGUUGGCGUAAUGGUAACGCGUCUCCUUCCUAAGGAGAAGACUGCGGGUUCGAGUCGCGUACGGAACG [C31U C61G]
The yeast fitness of the first is higher: 0.718 for the first, 0.707 for the second.

Compared with GUUCCGUUGGCGUAAUGGUAACGCGCCUCCCUCCUAAGGUGAAGACUGCGGGUUCGAGUUCCGUACGGCACG [U26C A40U C60U A69C], GUUCGGUUGGCGUAAUGAUUACGCGUCUCCCUCCUAAGGAGAAGACUGCGGGUUGGAGUCCCGUACGGAACG [C5G G18A A20U C55G] is lower in yeast fitness: 0.535 for the first, no more than 0.5 for the second.

First: GUUCCGUUGGCGUAAUGGUAACGCGUCUCCCUCCUUAGGAGAAGACUGCGGGUUCGAGUCCCGUACGGACCG [A36U A70C]
Second: GUUCCGUUGGCGUAAUGGUAACGCGUCUCGCUCCUAAGGAGAAGACUGCGGGUUCGAGUCCUGUACGGAACG [C30G C62U]
The yeast fitness of the first is higher: 0.799 for the first, 0.643 for the second.

First: GUUCCGUCGGCGUAAUGGUAACGCGUCUCCCCCCUAAGGAGAAGAAUGCGGGUUAGAGUCCCGUACGGAACG [U8C U32C C46A C55A]
Second: GUUCCGUUGGCGUAAUGGUAACGCAUCUCCCUCCUAAGGACAAGACUGCGGGUGCGAGUCUCGUACGGAACG [G25A G41C U54G C61U]
The yeast fitness of the first is higher: 0.625 for the first, no more than 0.5 for the second.

First: GUUCCGUUGGCGUAAUGGUAACGCGACUCCCUCCUAAGGAGAAGACGGCGGGUCCGAGUCCCGUACGGAACG [U26A U47G U54C]
Second: GAUCCGUUGGCGUAAUGGUAACGCGUCUCCCUCCUAGGGAGAAGACUGCGGGUUCGAGUCCCGUACGGAACG [U2A A37G]
The yeast fitness of the first is lower: no more than 0.5 for the first, 0.659 for the second.

— the RNAGym collection of RNA variant scans (doi:10.1126/science.aae0568)
